Drawing on ChEMBL document CHEMBL1153086, “N-acylpolyamine inhibitors of HDM2 and HDMX binding to p53” (Bioorg Med Chem, 2009), this text covers IC50 for 31 compounds.

The target in assay [1] is E3 ubiquitin-protein ligase Mdm2 (Homo sapiens, UniProt Q00987). Kind of assay: Inhibition of HDM2 expressed in Escherichia coli BL21 (DE3) assessed as inhibition of HDM2 binding to p53 protein by fluorescence anisotropy competition method. In short, it runs like this: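 Fluorescence anisotropy competition: HDM2(11–119) at 2.2 μM with 30 nM fluorescein-labeled human p53(15–29) (protein in 70-fold molar excess) in 10 mM Tris-HCl pH 7.6, 150 mM NaCl, 0.50 mM EDTA, 2 mM β-mercaptoethanol, incubated room temperature 1 h or 4 °C overnight. Competitor diluted in water from ~10−2 M stocks. Anisotropy read at 25 °C in triplicate; IC50 from nonlinear fit with slope factor.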
Chain of E3 ubiquitin-protein ligase Mdm2 (Q00987 whole entry): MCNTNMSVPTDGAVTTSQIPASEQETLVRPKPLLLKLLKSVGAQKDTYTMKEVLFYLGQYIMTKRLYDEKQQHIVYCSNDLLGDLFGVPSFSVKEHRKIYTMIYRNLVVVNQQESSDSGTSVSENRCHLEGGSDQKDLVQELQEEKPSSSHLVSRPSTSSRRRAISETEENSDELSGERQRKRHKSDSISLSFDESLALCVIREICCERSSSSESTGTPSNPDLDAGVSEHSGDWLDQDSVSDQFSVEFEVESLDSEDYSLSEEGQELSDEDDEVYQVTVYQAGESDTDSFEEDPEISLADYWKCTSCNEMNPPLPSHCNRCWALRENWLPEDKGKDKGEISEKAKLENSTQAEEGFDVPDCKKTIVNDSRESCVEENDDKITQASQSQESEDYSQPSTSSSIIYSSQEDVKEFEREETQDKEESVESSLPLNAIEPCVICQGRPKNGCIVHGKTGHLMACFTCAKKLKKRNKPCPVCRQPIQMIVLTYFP
A general note: In fluorescence polarisation assays a small probe gives low polarisation when free and higher when bound to something large.

For the next assay, the target named is T1, Protein Mdm4 (Homo sapiens, UniProt O15151).
T1 sequence (O15151 whole entry): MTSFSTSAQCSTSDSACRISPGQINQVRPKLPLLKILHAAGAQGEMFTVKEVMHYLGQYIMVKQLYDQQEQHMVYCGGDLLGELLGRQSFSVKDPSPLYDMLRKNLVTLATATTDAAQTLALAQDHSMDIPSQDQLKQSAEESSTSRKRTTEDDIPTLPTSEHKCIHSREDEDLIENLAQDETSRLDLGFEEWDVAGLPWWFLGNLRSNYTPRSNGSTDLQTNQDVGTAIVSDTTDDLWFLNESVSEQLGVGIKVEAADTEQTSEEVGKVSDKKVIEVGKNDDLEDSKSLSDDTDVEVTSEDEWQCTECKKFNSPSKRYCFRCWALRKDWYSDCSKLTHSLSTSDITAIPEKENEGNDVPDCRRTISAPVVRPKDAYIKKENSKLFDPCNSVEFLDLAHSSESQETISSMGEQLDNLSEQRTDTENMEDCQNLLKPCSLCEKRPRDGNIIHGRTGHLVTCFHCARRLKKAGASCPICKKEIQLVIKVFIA
Kind of assay: Inhibition of GST-tagged HDMX expressed in Escherichia coli BL21 (DE3) assessed as inhibition of HDMX binding to p53 protein by fluorescence anisotropy competition method.

As to `COc1ccc(CCCNC(=O)N(CC(CCC(=O)O)NC(N)=O)C(CCCCN)CN(C(=O)NCCc2ccc(Br)cc2)C(CCC(=O)O)CN(CCC(N)=O)C(=O)NCCCc2ccc(Br)cc2)cc1` (centres undefined), the IC50 (in assay [1] (read-out: IC50); on Protein Mdm4 (read-out: IC50)) was 12 µM each time. For the compound `Cc1ccc(CCNC(=O)N(CC(CCCCN)N(CC(CCC(=O)O)NC(=O)CCC(C)C)C(=O)NCCCC2CCCCC2)C(CCC(=O)O)CN(CCC(N)=O)C(=O)NCCCCc2ccc(F)cc2)cc1` (centres undefined), the results for the IC50 (in assay [1] (read-out: IC50); on Protein Mdm4 (read-out: IC50)) were 13 µM and 14 µM, respectively.

Consider `NCCCCC(CN(C(=O)NCCc1ccc(Br)cc1)C(CCC(=O)O)CN(CCC(N)=O)C(=O)NCCCc1ccc(Br)cc1)N(CC(CCC(=O)O)NC(=O)[C@@H]1CCCN1)C(=O)NCCCC1CCCCC1` (some centres undefined), for which the IC50 (in general, the midpoint of a concentration-inhibition curve) in assay [1] (read-out: IC50) was found to be 8.2 µM; at Protein Mdm4 (read-out: IC50), 10 µM.

With `CC(C)CCCNC(=O)N(CC(CCC(=O)O)NC(N)=O)C(CCCCN)CN(C(=O)NCCc1ccc(Cl)cc1)C(CCC(=O)O)CN(CCC(N)=O)C(=O)NCCc1ccccc1` (centres undefined), the IC50 in assay [1] (read-out: IC50) was 85 µM. Turning to `CC(C)CCCNC(=O)N(CC(CCC(=O)O)NC(N)=O)C(CCCCN)CN(C(=O)NCCCc1ccccc1)C(CCC(=O)O)CN(CCC(N)=O)C(=O)NCCc1ccc(Br)cc1` (centres undefined), in assay [1] (read-out: IC50), the IC50 turned out to be 38 µM. With `NCCCCC(CN(C(=O)NCCc1ccc(Br)cc1)C(CCC(=O)O)CN(CCC(N)=O)C(=O)NCCCc1ccc(Br)cc1)N(CC(CCC(=O)O)NC(N)=O)C(=O)NCCCC1CCCCC1` (centres undefined), the IC50 was 6.4 µM in assay [1] (read-out: IC50) and 6.5 µM on Protein Mdm4 (read-out: IC50).

Regarding `NCCCCC(CN(C(=O)NCCc1ccc(Br)cc1)C(CCC(=O)O)CN(CCC(N)=O)C(=O)NCCCc1ccc(Br)cc1)N(CC(CCC(=O)O)NC(=O)NCC1CCCCC1)C(=O)NCCCC1CCCCC1` (centres undefined), the IC50 in assay [1] (read-out: IC50) came out at 6.6 µM; on Protein Mdm4 (read-out: IC50) it was 8 µM. For `CC(C)CCCCNC(=O)N(CC(CCC(=O)O)NC(N)=O)C(CCCCN)CN(C(=O)NCCc1ccc(Br)cc1)C(CCC(=O)O)CN(CCC(N)=O)C(=O)NCCCc1ccc(Br)cc1` (centres undefined), the IC50 (in assay [1] (read-out: IC50); on Protein Mdm4 (read-out: IC50)) was 13 µM in each case. For `CC(C)CCCNC(=O)N(CC(CCC(=O)O)NC(N)=O)C(CCCCN)CN(C(=O)NCCc1ccc(Cl)cc1)C(CCC(=O)O)CN(CCC(N)=O)C(=O)NCCCc1ccccc1` (centres undefined), the IC50 in assay [1] (read-out: IC50) stood at 43 µM.

With `NCCCC[C@@H](CN(C(=O)NCCCC1CCCCC1)[C@@H](CCCCN)CN(C(=O)NCCc1ccc(Br)cc1)[C@@H](CCCCN)CN(CCC(N)=O)C(=O)NCCCc1ccc(F)cc1)NC(N)=O`, the IC50 entry (in assay [1]; at Protein Mdm4) was “Not Active” in each case. Turning to `CC(C)CCC(=O)NC(CCC(=O)O)CN(C(=O)NCCCC1CCCCC1)C(CCCCN)CN(C(=O)NCCc1ccc(Br)cc1)C(CCC(=O)O)CN(CCC(N)=O)C(=O)NCCCc1ccc(F)cc1` (centres undefined), the values for the IC50 (in assay [1] (read-out: IC50); at Protein Mdm4 (read-out: IC50)) were 2.6 µM and 2.7 µM, respectively. As for `CC(C)CCCNC(=O)N(CC(CCC(=O)O)NC(N)=O)C(CCCCN)CN(C(=O)NCCc1ccc(Br)cc1)C(CCC(=O)O)CN(CCC(N)=O)C(=O)NCCCc1ccc(Br)cc1` (centres undefined), the IC50 came to 9.2 µM in assay [1] (read-out: IC50) and 24 µM on Protein Mdm4 (read-out: IC50). The matching figures for `Cc1ccc(CCNC(=O)N(CC(CCCCN)N(CC(CCC(=O)O)NC(=O)CCC(C)C)C(=O)NCCCC2CCCCC2)C(CCC(=O)O)CN(CCC(N)=O)C(=O)NCCCc2ccc(Br)cc2)cc1` (centres undefined): 2.3 µM and 3.2 µM. In the case of `COc1ccc(CCCNC(=O)N(CCC(N)=O)CC(CCC(=O)O)N(CC(CCCCN)N(CC(CCC(=O)O)NC(N)=O)C(=O)NCCCC(C)C)C(=O)NCCc2ccc(Br)cc2)cc1` (centres undefined), the IC50 (in assay [1] (read-out: IC50); at Protein Mdm4 (read-out: IC50)) was greater than 100 µM each time. As for `CC(C)CCC(=O)NC(CCC(=O)O)CN(CCC1CCC2(CCCCC2)CC1)C(CCCCN)CN(CCCCc1ccc(Br)cc1)[C@@H](CCC(=O)O)CN(CCCCCc1ccc(F)cc1)CCC(N)=O` (some centres undefined), the IC50 (in assay [1] (read-out: IC50); on Protein Mdm4 (read-out: IC50)) was greater than 100 µM each time.

As to `NCCCCC(CN(C(=O)NCCc1ccc(Br)cc1)C(CCC(=O)O)CN(CCC(N)=O)C(=O)NCCCc1ccc(Br)cc1)N(CC(CCC(=O)O)NC(N)=O)C(=O)NCCCc1ccccc1` (centres undefined), the concentration for half-maximal inhibition (IC50) was 13 µM in assay [1] (read-out: IC50) and 20 µM at Protein Mdm4 (read-out: IC50). Take `CC(C)CCC(=O)N[C@@H](CCCC(=O)O)CN(C(=O)NCCCC1CCCCC1)[C@@H](CCCCN)CN(C(=O)NCCc1ccc(Br)cc1)[C@@H](CCCC(=O)O)CN(CCC(N)=O)C(=O)NCCCc1ccc(F)cc1`: the IC50 in assay [1] (read-out: IC50) was determined as 5.9 µM; on Protein Mdm4 (read-out: IC50), 41 µM. For `NCCCCC(CN(C(=O)NCCc1ccc(Br)cc1)C(CCC(=O)O)CN(CCC(N)=O)C(=O)NCCCc1ccc(Br)cc1)N(CC(CCC(=O)O)NC(N)=O)C(=O)NCCCc1ccc([N+](=O)[O-])cc1` (centres undefined), the results for the IC50 (in assay [1] (read-out: IC50); on Protein Mdm4 (read-out: IC50)) were 10 µM and 8.1 µM, respectively. For the compound `Cc1ccc(CCCNC(=O)N(CCC(N)=O)CC(CCC(=O)O)N(CC(CCCCN)N(CC(CCC(=O)O)NC(N)=O)C(=O)NCCCC(C)C)C(=O)NCCc2ccc(Br)cc2)cc1` (centres undefined), the IC50 was determined as 24 µM in assay [1] (read-out: IC50) and 36 µM at Protein Mdm4 (read-out: IC50). Turning to `CC(C)CCCNC(=O)N(CC(CCC(=O)O)NC(N)=O)C(CCCCN)CN(C(=O)NCCCc1ccc(Br)cc1)C(CCC(=O)O)CN(CCC(N)=O)C(=O)NCCCc1ccccc1` (centres undefined), the IC50 in assay [1] (read-out: IC50) was 20 µM.

With `C=CCNC(=O)NC(CCC(=O)O)CN(C(=O)NCCCC1CCCCC1)C(CCCCN)CN(C(=O)NCCc1ccc(Br)cc1)C(CCC(=O)O)CN(CCC(N)=O)C(=O)NCCCc1ccc(Br)cc1` (centres undefined), the IC50 in assay [1] (read-out: IC50) turned out to be 17 µM; on Protein Mdm4 (read-out: IC50), 10 µM. On to `CC(C)CCCNC(=O)N(CC(CCC(=O)O)NC(N)=O)C(CCCCN)CN(C(=O)NCCc1ccc(Br)cc1)C(CCC(=O)O)CN(CCC(N)=O)C(=O)NCCc1ccc(Br)cc1` (centres undefined), for which the IC50 in assay [1] (read-out: IC50) turned out to be 17 µM; at Protein Mdm4 (read-out: IC50), 41 µM. For the compound `Cc1ccc(CCNC(=O)N(CC(CCCCN)N(CC(CCC(=O)O)NC(=O)CCC(C)C)C(=O)NCCCC2CCCCC2)C(CCC(=O)O)CN(CCC(N)=O)C(=O)NCCCc2ccc(F)cc2)cc1` (centres undefined), the IC50 in assay [1] (read-out: IC50) was found to be 2.9 µM; on Protein Mdm4 (read-out: IC50), 5.1 µM. Turning to `NCCCCC(CN(C(=O)NCCc1ccc(Br)cc1)C(CCC(=O)O)CN(CCC(N)=O)C(=O)NCCCc1ccc(Br)cc1)N(CC(CCC(=O)O)NC(=O)CCC1CCCCC1)C(=O)NCCCC1CCCCC1` (centres undefined), the IC50 amounted to 2.8 µM in assay [1] (read-out: IC50) and 7.5 µM at Protein Mdm4 (read-out: IC50). Take `NCCCCC(CN(C(=O)NCCc1ccc(Br)cc1)C(CCC(=O)O)CN(CCC(N)=O)C(=O)NCCCc1ccc(Br)cc1)N(CC(CCC(=O)O)NC(N)=O)C(=O)NCCCc1ccc(Br)cc1` (centres undefined): the IC50 was found to be 8.2 µM in assay [1] (read-out: IC50) and 7.5 µM on Protein Mdm4 (read-out: IC50). For the compound `CC(C)CCNC(=O)N(CC(CCC(=O)O)NC(N)=O)C(CCCCN)CN(C(=O)NCCc1ccc(Cl)cc1)C(CCC(=O)O)CN(CCC(N)=O)C(=O)NCCc1ccccc1` (centres undefined), in assay [1] (read-out: IC50), the IC50 is greater than 100 µM.

For `CC(C)CCCNC(=O)N(CC(CCC(=O)O)NC(N)=O)C(CCCCN)CN(C(=O)NCCc1ccc(Cl)cc1)C(CCC(=O)O)CN(CCC(N)=O)C(=O)NCCc1ccc(Cl)cc1` (centres undefined), in assay [1] (read-out: IC50), the IC50 is 63 µM.

Turning to `CC(C)CCC(=O)NC(CCC(=O)O)CN(C(=O)NCCCC1CCCCC1)C(CCCCN)CN(C(=O)NCCc1ccc(Br)cc1)C(CCC(=O)O)CN(CCC(N)=O)C(=O)NCCCc1ccc(Br)cc1` (centres undefined), the IC50 is 2.8 µM in assay [1] (read-out: IC50) and 4.1 µM at Protein Mdm4 (read-out: IC50). Turning to `NCCCCC(CN(C(=O)NCCc1ccc(Br)cc1)C(CCC(=O)O)CN(CCC(N)=O)C(=O)NCCCc1ccc(Br)cc1)N(CC(CCC(=O)O)NC(=O)Cc1ccccc1)C(=O)NCCCC1CCCCC1` (centres undefined), the IC50 in assay [1] (read-out: IC50) stood at 10.5 µM; on Protein Mdm4 (read-out: IC50), 7.6 µM.

`CC(C)CCCNC(=O)N(CC(CCC(=O)O)NC(N)=O)C(CCCCN)CN(C(=O)NCCc1ccc(Br)cc1)C(CCC(=O)O)CN(CCC(N)=O)C(=O)NCCCc1ccc([N+](=O)[O-])cc1` (centres undefined): the IC50 in assay [1] (read-out: IC50) is 41 µM. The same measure, in the same setting: the same measure for `CC(C)CCCNC(=O)N(CC(CCC(=O)O)NC(N)=O)C(CCCCN)CN(C(=O)NCCc1ccc(Br)cc1)C(CCC(=O)O)CN(CCC(N)=O)C(=O)NCCCc1ccccc1` (centres undefined): 18 µM.
